High-throughput results (PubChem)
This is a sample that favours compounds with a hit; in the whole collection about 2.1% have one here.
SR-BI DiI-HDL act: SR-BI HDL lipid transfer activation | 0.096% of 320,000 active | AID 504775 | activation, % at 12.5 µM | CHO ldlA[mSR-BI] cells, DiI-HDL uptake fluorescence, 3 h; 100 = double the neutral-control signal;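 active means mean replicate activation of at least 60% and every replicate at or above 60%; inconclusive means mean or all-replicate condition met, but not both; inactive means mean below 60% and not all replicates reaching 60%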;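 further: 0% = median plate neutral-control signal and 100% = twice that signal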
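material = CHO ldlA[mSR-BI] cells | medium = Ham's F12 with 0.5% BSA, HEPES 25 mM, pH 7.4 | reagent = fluorescent DiI-HDL, 10 µg/mL final | compound dosing = single-point compound dose | incubation = 3 h, 37 °C | measured by = bottom-read fluorescence, 550/595 nm | measure = HDL uptake via cellular fluorescence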
CAL PDZ FP-1: inhibitors of human CAL PDZ peptide binding; Q9HD26; purified CAL PDZ, TMR-peptide fluorescence polarization, 1 h; inhibition, % at 20 µM; 0.02% of 330,000 active; AID 504414;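 active means highest replicate inhibition of at least 40%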;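 further: plate controls were DMSO neutral control wells for no effect and unlabeled competitor peptide control wells for full effect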
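Test system: purified CerCALP PDZ construct; Compound dosing: one concentration, 20 µM compound; Also added: TMR-labelled reporter peptide T*-PRC34 bound in PDZ groove; Read-out: inhibition from polarization loss; Controls: unlabelled peptide and DMSO controls; Signal: FP readout, S and P plane fluorescence; Incubation: 1 h at RT.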
ARNT-TACC3 inh: ARNT/TACC3 interaction disruption; inhibition, % at 9.99 µM; 0.66% of 390,000 active; AlphaScreen His-ARNT PAS-B/GST-TACC3 binding, luminescence; TACC3 fragment carries E629A point mutation; AID 623870;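 active means mean inhibition of replicates at least 50% and at least half of replicates each reaching 50%; inconclusive means half or more replicates reach 50% but mean below 50%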;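 further: 0% = complete ARNT plus TACC3 wells and 100% = ARNT alone without TACC3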
CAL PDZ FP-2: inhibitors of human CAL PDZ peptide binding. Q9HD26. inhibition, % at 24.9 µM. purified CAL PDZ, TMR-peptide fluorescence polarization, 1 h. 0.92% of 300,000 active;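 active means mean inhibition of at least 30% with at least half of replicates also reaching 30%; inconclusive means no clear call, values can overlap the other calls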;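 further: 0% = DMSO neutral control and 100% = excess unlabeled competitor peptide PRC23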
miR122 inh: miR-122 inhibition in Huh7 cells; activation (reporter increase), % at 12.5 µM; Huh7 miR-122 Renilla luciferase sensor, 48 h; neutral wells = 0, positive control = 100; AID 602342; 0.3% of 340,000 active;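 active means mean replicate activation score at least 90 and every replicate individually at or above 90; inconclusive means only one of the two criteria met; inactive means neither criterion met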;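 further: higher luciferase means less miR-122 activity so hits act as miR-122 inhibitors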
SR-BI HDL uptake: mouse SR-BI HDL lipid transfer inhibition. ldlA[mSR-BI] CHO cells, DiI-HDL uptake fluorescence, 3 h. 0.96% of 320,000 active. AID 488896. inhibition, % at 12.5 µM. Q61009;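 active means mean replicate inhibition of at least 70% and a set share of replicates each scoring 70 or more; inconclusive means meets just one of the two criteria; inactive means fails both criteria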;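 further: 0% = median of neutral control wells and 100% = median of positive control wells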
Target sequence (Q61009 whole entry, looked up): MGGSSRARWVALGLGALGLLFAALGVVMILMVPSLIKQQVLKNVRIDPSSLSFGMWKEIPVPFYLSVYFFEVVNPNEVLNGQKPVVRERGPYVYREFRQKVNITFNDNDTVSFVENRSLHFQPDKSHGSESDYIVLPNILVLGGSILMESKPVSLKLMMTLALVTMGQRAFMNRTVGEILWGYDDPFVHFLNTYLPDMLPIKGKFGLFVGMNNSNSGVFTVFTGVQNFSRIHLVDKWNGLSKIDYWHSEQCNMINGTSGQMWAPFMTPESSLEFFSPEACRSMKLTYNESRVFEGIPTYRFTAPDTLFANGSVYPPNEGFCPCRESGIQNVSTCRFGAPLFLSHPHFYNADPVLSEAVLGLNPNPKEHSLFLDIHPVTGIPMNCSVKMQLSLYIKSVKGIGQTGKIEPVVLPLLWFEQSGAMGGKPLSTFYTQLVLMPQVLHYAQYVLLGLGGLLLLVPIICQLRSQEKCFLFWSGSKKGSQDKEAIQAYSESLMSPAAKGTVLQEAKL
Numbers without * were called inactive; ? = inconclusive; / = no result given; [ ] = another dose, or the depositor's remark.

SMILES	SR-BI DiI-HDL act	CAL PDZ FP-1	ARNT-TACC3 inh	CAL PDZ FP-2	miR122 inh	SR-BI HDL uptake
O=C(N/N=C\c1c(O)ccc2ccccc12)c1ccc(O)cc1	-94	-1	9	10	-24	94*
C/C=C/c1cnc2c(c1)C(=O)N([C@H](C)CO)C[C@@H](C)[C@H](CN(C)C(=O)C1CC1)O2	/	/	/	/	-4[16.7 µM]	/
COc1ccc(NC(=S)Nc2cccc3cnccc23)cc1	25	-1	15*	0	-2	-25
NC(=O)c1ccnc2c(O)cccc12	10	0	73*	1	-3	-10
O=C(COc1ccc(F)cc1Cl)Nc1cccc(S(=O)(=O)N2CCCCCC2)c1	-8	-2	-5	-1	/	8
O=C(Nc1ccccc1)Nc1ccc2c(c1)[C@@H]1C[C@@H](CC(=O)N3CCCCC3)O[C@@H](CO)[C@@H]1O2	/	/	-7	/	3[16.7 µM]	/
COc1ccc(C#Cc2ccc3c(c2)[C@]2(C(=O)N3)[C@H](c3ccc(O)cc3)N3[C@H](c4ccccc4)[C@H](c4ccccc4)OC(=O)[C@H]3[C@@H]2C(=O)N2CCCCCCC2)cc1	/	/	0	/	/	/
CCOC(=O)c1c(OCC)[nH]c2c1cc(O)c1ccccc12	-5	2	33*	-2	8	5
O=C(C[C@@H]1CC[C@@H]2[C@H](COC[C@H](O)CN2C(=O)C2CCCC2)O1)NCc1ccncc1	/	/	/	/	48[16.7 µM]	/
Cn1c(CN2CCCC2)nc2cc(NC(=O)COc3ccc(Cl)cc3)ccc21	-51	-3	-4	-1	/	51
CC1(C)CC2CC(C)(CN2C(=O)COC(=O)c2cc(Cl)cc(Cl)c2N)C1 (stereo not drawn)	-15	-1	14*	-2	1	15
CO[C@@H]1CN(C)C(=O)c2ccc(NC(=O)CC(F)(F)F)cc2OC[C@@H](C)N(S(=O)(=O)c2cn(C)cn2)C[C@@H]1C	/	/	-4	/	/	/
CCOc1ccc(/C=C/C(=O)Oc2ccccc2)cc1	25	0	-4	-1	4	-25
COc1ccc(NC(=O)Nc2ccc3c(c2)C(=O)N([C@H](C)CO)C[C@H](C)[C@@H](CN(C)C(=O)NC(C)C)OCCCC[C@H](C)O3)cc1	/	/	-7	/	-2[16.7 µM]	/
Cc1ccc(S(=O)(=O)N(CC(=O)N2CCC(C)CC2)c2cccc(C)c2)cc1	3	-4	-14	-1	144*	-3
COc1ccc(NC(=O)c2cc(-c3ccccc3)oc2C)cc1	-3	-2	-2	2	/	3
O=C(N/N=C/c1ccc(OC(F)F)cc1OC(F)F)c1cccc(S(=O)(=O)N2CCOCC2)c1	-83	-1	0	2	/	83*
CO[C@H]1CN(C)C(=O)c2cc(NS(=O)(=O)c3cccc(F)c3)ccc2OC[C@H](C)NC[C@H]1C	/	/	-7	/	/	/
COCCCn1c(SC(C)C(=O)Nc2c(C)n(C)n(-c3ccccc3)c2=O)n[nH]c1=O (stereo not drawn)	0	0	-9	43*	/	0
Cc1ccc(S(=O)(=O)/N=C2\C=C(NS(=O)(=O)c3ccccc3)C(=O)c3ccccc32)cc1	3	-2	20	/	17	-3
Cc1ccc(N2CC(C(=O)NC3=NCCS3)CC2=O)cc1C (stereo not drawn)	-6	0	-1	-13	-3	6
CCOc1ccc(S(=O)(=O)/N=C(/Nc2ccc(C)c(S(=O)(=O)N3CCOCC3)c2)c2ccccc2)cc1	-27	-1	-16	/	107*	27
CCOc1cc(NC(=O)C2CC2)c(OCC)cc1NC(=O)c1cc(OC)c(OC)c(OC)c1	-23	-1	4	0	4	23
C[C@H](CO)N1C[C@H](C)[C@@H](CN(C)C(=O)Nc2ccc(C(F)(F)F)cc2)Oc2ccc(NC(=O)Nc3ccc(C(F)(F)F)cc3)cc2CC1=O	/	/	-1	/	20[16.7 µM]	/
CC1CCc2c(sc(NC(=O)c3ccc(-c4ccccc4[N+](=O)[O-])o3)c2C#N)C1 (stereo not drawn)	-90	-1	1	-1	-1	90*
SMILES	SR-BI DiI-HDL act	CAL PDZ FP-1	ARNT-TACC3 inh	CAL PDZ FP-2	miR122 inh	SR-BI HDL uptake
CC(=O)c1c(C)n(CC(=O)NCc2ccco2)c2ccccc12	/	0	-11	1	-4	/
CC(=O)NC(c1ccco1)c1ccc2cccnc2c1O (stereo not drawn)	11	0	63*	-5	/	-11
CCCC(=O)Nc1ccc2c(c1)C(=O)N(C)C[C@@H](OC)[C@H](C)CN(C(=O)CC)[C@@H](C)CO2	/	/	/	/	-13[16.7 µM]	/
CC(=O)N1CCN(C(=S)c2ccc(Cl)cc2)CC1	-11	0	1	43*	/	11
C/C(=N\N1C(=O)c2ccccc2NC1c1ccco1)c1ccccc1O (stereo not drawn)	86*	-2	4	-1	/	-86
Cc1cc2oc(=O)cc(-c3ccccc3)c2c(C)c1-c1ccc(N(C)C)cc1	-78	0	3	-2	-1	78*
Cc1cc(C)cc(NS(=O)(=O)c2ccc3c(c2)C(C)(C)C(=O)N3C)c1	-13	0	10	-2	107*	13
COc1ccc(/C=N/Nc2ccc([N+](=O)[O-])cc2)cc1Cn1cc([N+](=O)[O-])cn1	-95	-1	-3	-4	0	95*
CCN(C(=S)Nc1cccnc1)c1cccc2ccccc12	-10	0	51*	-5	/	10
COc1cc(/C=N/n2c(-c3ccc4c(c3)NC(=O)CO4)csc2=Nc2cccc(C)c2)ccc1O	-83	1	3	-1	7	83*
CC(C)NC(=O)Nc1ccc2c(c1)C(=O)N([C@@H](C)CO)C[C@H](C)[C@H](CN(C)C(=O)NC1CCCCC1)O2	/	/	-7	/	-2[16.7 µM]	/
COc1ccc(S(=O)(=O)N(C)C[C@@H]2Oc3ccc(N(C)C)cc3C(=O)N([C@@H](C)CO)C[C@H]2C)cc1	/	/	-2	/	0[16.7 µM]	/
CCc1ccc(NC(=O)c2ccc(OC)c([N+](=O)[O-])c2)cc1	-76	-2	-6	-2	/	76*
O=C(Cn1ccc([N+](=O)[O-])n1)NCc1ccco1	34	-2	-27	-1	3	-34
COc1ccc(-c2cn(CC[C@H]3CC[C@H](NC(=O)CCN4CCCCC4)[C@@H](CO)O3)nn2)cc1	/	/	2	/	/	/
Cc1ccc(NC2CCCN(C(=O)CCN3CCCCO3)C2)cc1C (stereo not drawn)	22	1	3	62*	3	-22
